From ChEMBL document CHEMBL3085712, “Protein tyrosine phosphatase 1B (PTP1B) inhibitors from Morinda citrifolia (Noni) and their insulin mimetic activity” (J Nat Prod, 2013)

Assays:
3T3-L1 [1] = assay: Increase in 2-NBDG uptake in mouse 3T3L1 cells after 30 mins by fluorescence spectrophotometry; format: functional, cell-based
In short: (§1)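 Mouse 3T3-L1 preadipocytes were differentiated with insulin, IBMX, dexamethasone, rosiglitazone and 10% FBS, then used 7 days after induction at 3 × 10^4 cells/well. Cells were starved 3 h in low-glucose serum-free DMEM, treated 30 min, then given 50 μM 2-NBDG for 1 h (90 min total). After lysis in 0.1 M K3PO4/1% Triton X-100, fluorescence was read at ex 450/em 535 nm; fold versus DMSO; triplicates, mean ± SD.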

[2] = molecular target: T1, Tyrosine-protein phosphatase non-receptor type 1 (Homo sapiens, UniProt P18031); assay: Inhibition of PTP1B (unknown origin) assessed as p-nitrophenol release from pNPP substrate after 30 mins by spectrophotometry
T1 sequence (P18031 whole entry): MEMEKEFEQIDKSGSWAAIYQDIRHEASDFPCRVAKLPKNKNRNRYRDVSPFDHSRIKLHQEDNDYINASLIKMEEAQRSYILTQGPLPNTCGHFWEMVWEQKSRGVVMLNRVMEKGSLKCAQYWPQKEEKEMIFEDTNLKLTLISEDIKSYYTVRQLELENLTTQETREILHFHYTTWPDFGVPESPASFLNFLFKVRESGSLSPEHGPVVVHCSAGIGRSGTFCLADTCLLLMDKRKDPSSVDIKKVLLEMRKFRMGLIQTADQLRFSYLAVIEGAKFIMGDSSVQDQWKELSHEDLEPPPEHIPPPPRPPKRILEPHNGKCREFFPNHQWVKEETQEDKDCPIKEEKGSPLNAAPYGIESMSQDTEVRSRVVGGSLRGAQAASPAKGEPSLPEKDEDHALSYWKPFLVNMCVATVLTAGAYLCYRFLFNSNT
In short: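 Commercial PTP1B (0.05–0.1 μg) was incubated with 4 mM p-NPP in 50 mM citrate pH 6.0, 1 mM DTT, 0.1 M NaCl and 1 mM EDTA at 37 °C for 30 min. IC50 came from a seven-concentration curve; triplicates, mean ± SD.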

3T3-L1 [3] = assay: Increase in 2-NBDG uptake in mouse 3T3L1 cells at 400 ug/ml after 30 mins by fluorescence spectrophotometry relative to DMSO-treated control; format: functional; in short: as §1

With `Oc1ccc([C@H]2OC[C@H]3[C@@H]2CO[C@H]3c2ccc(O)c(O)c2)cc1O` the Activity (3T3-L1 [1]) was “Dose-dependent effect”, the IC50 ([2]; read-out: IC50) was 21.9 µM and the “fold change (FC)” value (3T3-L1 [3]; in the assay text read “at 20 uM” for “at 400 ug/ml”) was 1.52.

`COc1cc([C@@H]2OC[C@H]3[C@@H]2CO[C@H]3c2ccc(O)c(OC)c2)ccc1O` [(-)-PINORESINOL] was tested, and the IC50 ([2]; read-out: IC50) was 18.7 µM.

In the case of `CN(CCOc1ccc(CC2SC(=O)NC2=O)cc1)c1ccccn1` (configuration not stated) [ROSIGLITAZONE], the “fold change (FC)” value (3T3-L1 [3]) is reported as 1.7.

For `COc1cc([C@H]2OC[C@H]3[C@@H]2CO[C@@H]3c2cc(OC)c(OC)c(OC)c2)cc(OC)c1OC`, the Activity (3T3-L1 [1]) was “Dose-dependent effect”, the IC50 ([2]; read-out: IC50) was 16.8 µM and the “fold change (FC)” value (3T3-L1 [3]) was 1.45.

With `Oc1ccc([C@@H]2OC[C@@H]3[C@H]2CO[C@H]3c2ccc(O)c(O)c2)cc1O` the IC50 ([2]; read-out: IC50) was over 30 µM.

`O=C1O[C@@H](c2ccc(O)c(O)c2)[C@@H]2CO[C@@H](c3ccc(O)c(O)c3)[C@H]12` was tested, and the IC50 [2] was “Not Active”.

In the case of `O=C1O[C@@H](c2ccc(O)c(O)c2)[C@H](CO)/C1=C\c1ccc(O)c(O)c1` (relative stereo), the IC50 [2] is reported as “Not Active”.

In the case of `COc1cc([C@H]2Oc3ccc(CCCO)cc3O[C@@H]2CO)ccc1O` (relative stereo), the IC50 ([2]; read-out: IC50) is reported as over 30 µM.

With `COc1cc([C@H]2OC[C@H]3[C@@H]2CO[C@@H]3c2cc(OC)c(O)c(OC)c2)cc(OC)c1O` [SYRINGARESINOL] the Activity (3T3-L1 [1]) was “Dose-dependent effect”, the IC50 ([2]; read-out: IC50) was 15 µM and the “fold change (FC)” value (3T3-L1 [3]) was 1.46.

Work on `O=C(O)/C=C/c1ccc2c(c1)O[C@@H](CO)[C@H](c1ccc(O)c(O)c1)O2` (relative stereo) yielded an IC50 ([2]; read-out: IC50) of over 30 µM.

`O=C/C=C/c1ccc2c(c1)O[C@@H](CO)[C@H](c1ccc(O)c(O)c1)O2` [AMERICANIN A] was tested, and the IC50 [2] was “Not Active”.

With `O=C(O)/C=C/c1ccc2c(c1)O[C@@H](CO)[C@@H](c1ccc(O)c(O)c1)O2` the IC50 ([2]; read-out: IC50) was over 30 µM.

With `COc1cc([C@H]2Oc3ccc(/C=C/C(=O)O)cc3O[C@@H]2CO)ccc1O` the IC50 ([2]; read-out: IC50) was over 30 µM.

`COc1cc([C@H]2Oc3ccc(C(=O)O)cc3O[C@@H]2CO)ccc1O` showed an IC50 ([2]; read-out: IC50) of 19.6 µM.

For `C[C@H]1[C@H](C)CC[C@]2(C(=O)O)CC[C@]3(C)C(=CC[C@@H]4[C@@]5(C)CC[C@H](O)C(C)(C)[C@@H]5CC[C@]43C)[C@H]12` [URSOLIC ACID], the Activity (3T3-L1 [1]) was “Dose-dependent effect” and the “fold change (FC)” value (3T3-L1 [3]) was 1.82.
